{"data": "Results from different studies", "read-out": "cell growth or viability"}
{"SMILES": "COc1cc2ncnc(NN=C3C(=O)Nc4ccc(C)cc43)c2cc1OC", "cell line": "ZR75", "setting": "30 µM", "quantity": "inhibition", "result": "40.4%"}
{"SMILES": "Cc1ccc(C(CS(=O)(=O)c2ccccc2)=NN=C2N=C(c3ccc(Br)cc3)CS2)cc1", "cell line": "WM 266-4", "assay": "MTT", "setting": "25 µM, 48 h", "quantity": "viability", "result": "42.1%"}
{"SMILES": "O=C1Nc2ccc(Cl)cc2/C1=N/NC(=O)c1cc2ccccc2[nH]1", "cell line": "ZR75", "setting": "30 µM", "quantity": "inhibition", "result": "53.9%"}
{"SMILES": "Cn1c(=O)c(NN=C2C(=O)Nc3ccc(Br)cc32)nc2ccccc21", "cell line": "ZR75", "setting": "30 µM", "quantity": "inhibition", "result": "62.1%"}
{"SMILES": "NC(=S)NN=C(CS(=O)(=O)c1ccccc1)c1ccc(F)cc1", "cell line": "WM 266-4", "assay": "MTT", "setting": "100 µM, 48 h", "quantity": "viability", "result": "24.4%"}
{"SMILES": "O=C1Nc2ccccc2/C1=N/NC(=O)c1cc2ccccc2[nH]1", "cell line": "ZR75", "setting": "30 µM", "quantity": "inhibition", "result": "57.7%"}
{"SMILES": "O=C(Cc1ccc(C(F)(F)F)cc1)Nc1cccc(C(=O)Nc2ccc3[nH]ncc3c2)c1", "cell line": "KM12", "assay": "ATP luminescence", "setting": "72 h", "quantity": "IC50", "result": "48.4 µM"}
{"SMILES": "Cc1ccc(C(CS(=O)(=O)c2ccccc2)=NNc2nc(C)c(N=Nc3cccc(C)c3)s2)cc1", "cell line": "WM 266-4", "assay": "MTT", "setting": "100 µM, 48 h", "quantity": "viability", "result": "32.8%"}
{"SMILES": "COc1cccc(Oc2ccccc2NC(=O)CNC(=O)c2cccc3ccccc23)c1", "cell line": "KM12", "assay": "SRB", "setting": "48 h", "quantity": "GI50", "result": "0.191 µM"}
{"SMILES": "CNC(=O)c1cc(Oc2ccc(NC(=O)Nc3ccc(Cl)c(C(F)(F)F)c3)cc2)ccn1", "cell line": "WM 266-4", "assay": "MTT", "setting": "6.3 µM, 48 h", "quantity": "viability", "result": "50.7%"}
{"SMILES": "COc1ccc(-c2nc(NN=C3C(=O)Nc4ccc(Br)cc43)c3ccccc3n2)cc1OC", "cell line": "ZR75", "setting": "10 µM", "quantity": "inhibition", "result": "78.8%"}
{"SMILES": "CN1CCN(c2ccc(C(=O)Nc3n[nH]c4ccc(Cc5cc(F)cc(F)c5)cc34)c(NC3CCOCC3)c2)CC1", "cell line": "KM12", "assay": "ATP luminescence", "setting": "72 h", "quantity": "IC50", "result": "23.6 µM"}
{"SMILES": "COc1ccc2c(c1)/C(=N/NC(=O)c1cc3ccccc3[nH]1)C(=O)N2", "cell line": "ZR75", "setting": "30 µM", "quantity": "inhibition", "result": "65.9%"}
{"SMILES": "COc1cc2ncnc(NN=C3C(=O)Nc4ccccc43)c2cc1OC", "cell line": "ZR75", "setting": "30 µM", "quantity": "inhibition", "result": "50.4%"}
{"SMILES": "C=CC(=O)N1CCC[C@@H](n2nc(-c3ccc(Oc4ccccc4)cc3)c3c(N)ncnc32)C1", "cell line": "KMS-12-BM", "setting": "48 h", "quantity": "GI50", "result": "> 10 µM"}
{"SMILES": "O=C(Nc1ccc(F)cc1)Nc1cccc(C(=O)Nc2ccc3[nH]ncc3c2)c1", "cell line": "KM12", "assay": "ATP luminescence", "setting": "72 h", "quantity": "IC50", "result": "40.3 µM"}
{"SMILES": "Cn1c(=O)c(NN=C2C(=O)Nc3ccc(F)cc32)nc2ccccc21", "cell line": "ZR75", "setting": "30 µM", "quantity": "inhibition", "result": "22.6%"}
{"SMILES": "Cc1ccc(C(CS(=O)(=O)c2ccccc2)=NNc2nc(-c3ccc(OCCCCOc4ccc(-c5csc(NN=C(CS(=O)(=O)c6ccccc6)c6ccc(C)cc6)n5)cc4)cc3)cs2)cc1", "cell line": "WM 266-4", "assay": "MTT", "setting": "25 µM, 48 h", "quantity": "viability", "result": "48.8%"}
{"SMILES": "CN1C(=O)/C(=N\\NC(=O)c2cc3ccccc3[nH]2)c2cc(Br)ccc21", "cell line": "ZR75", "setting": "30 µM", "quantity": "inhibition", "result": "90.2%"}
{"SMILES": "S=C([S][Au-][P+](CCCCCC[P+]([Au-][S]C(=S)n1cccn1)(c1ccccc1)c1ccccc1)(c1ccccc1)c1ccccc1)n1cccn1", "cell line": "KM12", "quantity": "GI50", "result": "0.434 µM"}
{"SMILES": "Cn1c(=O)c(NN=C2C(=O)Nc3ccccc32)nc2ccccc21", "cell line": "ZR75", "setting": "30 µM", "quantity": "inhibition", "result": "52.1%"}
{"SMILES": "C=CC(=O)N1CCC[C@@H](n2nc(-c3ccc(Oc4ccccc4)cc3)c3c(N)ncnc32)C1", "cell line": "JeKo-1", "assay": "ATP luminescence", "setting": "72 h", "quantity": "GI50", "result": "20.1 µM"}
{"SMILES": "Cc1ccc2c(c1)C(=NNc1nnc(Cc3ccccc3)c3ccccc13)C(=O)N2", "cell line": "ZR75", "setting": "30 µM", "quantity": "inhibition", "result": "69.6%"}
{"SMILES": "Cc1ccc(C(CS(=O)(=O)c2ccccc2)=NNC2=NC(=O)C(=NNc3ccccc3)S2)cc1", "cell line": "WM 266-4", "assay": "MTT", "setting": "6.3 µM, 48 h", "quantity": "viability", "result": "48.2%"}
{"SMILES": "CN1C(=O)/C(=N\\NC(=O)c2cc3ccccc3[nH]2)c2ccccc21", "cell line": "ZR75", "setting": "30 µM", "quantity": "inhibition", "result": "73.1%"}
{"SMILES": "CC(C)(C)c1nc(-c2cccc(NS(=O)(=O)c3c(F)cccc3F)c2F)c(-c2ccnc(N)n2)s1", "cell line": "WM 266-4", "assay": "MTT", "setting": "100 µM, 48 h", "quantity": "viability", "result": "38.1%"}
{"SMILES": "CCN(CC)CCNC(=O)c1c(C)[nH]c(/C=C2\\C(=O)Nc3ccc(F)cc32)c1C", "cell line": "ZR75", "setting": "30 µM", "quantity": "inhibition", "result": "90.7%"}
